Data reported in ChEMBL document CHEMBL1146933, “In silico identification of novel EGFR inhibitors with antiproliferative activity against cancer cells” (Bioorg Med Chem Lett, 2006).
Activity calls are given as the source filed them. No cut-off for these calls is given here.

Columns and labels:
[1] = molecular target: T1, Epidermal growth factor receptor (Homo sapiens, UniProt P00533); assay: Inhibition of EGFR kinase activity at 10 uM; parameters: scale not given: the % may be the effect or the level left
T1 sequence (P00533 whole entry): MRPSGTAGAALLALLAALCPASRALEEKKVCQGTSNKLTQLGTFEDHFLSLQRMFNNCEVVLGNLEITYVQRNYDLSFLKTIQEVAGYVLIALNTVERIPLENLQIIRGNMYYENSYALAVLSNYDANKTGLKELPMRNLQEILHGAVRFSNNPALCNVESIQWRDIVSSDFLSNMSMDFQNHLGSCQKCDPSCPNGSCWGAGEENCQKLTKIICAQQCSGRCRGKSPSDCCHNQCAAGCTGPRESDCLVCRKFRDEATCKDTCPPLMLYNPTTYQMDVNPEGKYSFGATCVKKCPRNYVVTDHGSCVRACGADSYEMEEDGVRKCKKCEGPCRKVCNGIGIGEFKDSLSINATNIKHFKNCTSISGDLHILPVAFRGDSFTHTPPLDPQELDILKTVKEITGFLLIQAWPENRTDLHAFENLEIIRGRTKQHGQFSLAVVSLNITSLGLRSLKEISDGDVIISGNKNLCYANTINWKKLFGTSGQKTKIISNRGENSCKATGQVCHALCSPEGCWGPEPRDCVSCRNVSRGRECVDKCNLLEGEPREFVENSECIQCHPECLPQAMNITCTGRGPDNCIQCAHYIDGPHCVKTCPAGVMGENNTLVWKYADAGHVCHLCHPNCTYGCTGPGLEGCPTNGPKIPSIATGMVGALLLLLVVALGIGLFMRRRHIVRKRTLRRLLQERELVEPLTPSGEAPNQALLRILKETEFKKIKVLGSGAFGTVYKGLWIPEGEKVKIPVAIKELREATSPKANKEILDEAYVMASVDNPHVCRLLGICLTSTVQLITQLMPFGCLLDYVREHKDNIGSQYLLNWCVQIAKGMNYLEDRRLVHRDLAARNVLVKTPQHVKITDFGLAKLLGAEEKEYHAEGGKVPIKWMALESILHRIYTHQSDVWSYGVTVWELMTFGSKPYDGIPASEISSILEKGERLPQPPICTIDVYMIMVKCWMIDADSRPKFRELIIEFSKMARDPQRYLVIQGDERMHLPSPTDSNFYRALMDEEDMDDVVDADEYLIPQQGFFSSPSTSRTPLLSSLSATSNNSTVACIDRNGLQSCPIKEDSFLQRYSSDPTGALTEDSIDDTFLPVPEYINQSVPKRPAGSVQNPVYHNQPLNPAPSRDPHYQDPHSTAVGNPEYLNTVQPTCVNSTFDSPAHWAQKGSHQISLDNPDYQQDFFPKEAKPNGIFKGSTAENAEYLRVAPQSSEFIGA

[2] = molecular target: T1, Epidermal growth factor receptor; assay: Inhibition of EGFR kinase activity at 100 uM in presence of 2.5 uM ATP; parameters: scale not given: the % may be the effect or the level left
In short: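 EGFR purified from A431 cells, pre-incubated 30 min with 100 µM compound before kinase activity measurement. ATP held at 2.5 µM, four times below the Km for this enzyme preparation. Control was 2% DMSO. Mean ± standard deviation from 2–5 experiments in triplicate.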

A-431 [3] = assay: Antiproliferative activity against A431 cells at 50 uM by MTT assay after 48 hrs; type: functional, cell-based; conditions: Homo sapiens
In short: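 A431 cells exposed to 50 µM compound for 2 days; viability read by MTT. Controls grown in 0.5% DMSO. Values are percentage of control, mean ± standard deviation from three experiments run in quadruplicate.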

BT-474 = assay: Antiproliferative activity against BT474 cells at 50 uM by MTT assay; type: functional, cell-based; conditions: Homo sapiens
MDA-MB-435 = assay: Antiproliferative activity against MDA-MB-435 cells at 50 uM by MTT assay; type: functional, cell-based; conditions: Homo sapiens
MDA-MB-468 = assay: Antiproliferative activity against MDA-MB-468 cells at 50 uM by MTT assay; type: functional, cell-based; conditions: Homo sapiens
A-431 [4] = assay: Antiproliferative activity against A431 cells by MTT assay; type: functional, cell-based; conditions: Homo sapiens
In short: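 A431 cells grown with increasing compound concentrations; proliferation measured by MTT 48 h after treatment. Two experiments performed in triplicate.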

[5] = molecular target: T1, Epidermal growth factor receptor; assay: Inhibition of EGFR kinase activity
In short: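 EGFR purified from A431 cells, incubated with compound at varying concentrations for 30 min at room temperature. Kinase reaction then started with ATP/MgCl2 and run 30 min at 30 °C. Activity expressed as percent of inhibitor-free control; mean ± standard deviation from 1 to 3 experiments in triplicate.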

Compound	Activity [1]	Activity [2]	Activity (A-431 [3])	Activity (BT-474)	Activity (MDA-MB-435)	Activity (MDA-MB-468)	IC50 (A-431 [4])	IC50 [5]
Oc1[nH]c2ccc(I)cc2c1/N=N/c1cccc2cccnc12	inactive	50%	Active	Active	Active	Active	1 µM	
O=NC1=C(NNc2ccccc2)C(=O)c2ccccc21	inactive	50.3%		Active	Active	Active	6 µM	
Nc1[nH]nc2nc(-c3ccco3)c3c(c12)CCCC3	inactive	44.5%	Active	Active	Active	Active		
Cc1ccc(-c2cc(NC(=O)c3cccs3)[nH]n2)cc1	inactive	44.1%	inactive	inactive	inactive	inactive		
C=CCOc1ccc2c(c1)C(=NO)c1cc(OCC=C)ccc1-2	inactive	55.3%	Active	Active	Active	Active		
Cc1cccc(-n2ncc3c(NCc4ccc5c(c4)OCO5)ncnc32)c1	40%	48.4%	Active	Active	Active	Active		15 µM
O=C(CSc1nc(O)cc(-c2ccccc2)n1)N1c2ccccc2CCc2ccccc21	inactive	41.1%	Active	Active	Active	Active		
